Laboratory results taken from article PMC11520665 (Critical Care, 2024).

Assay: Safety: treatment-emergent adverse events
Format: in vivo, patients (adults)
Details: safety population
Procedure, shortened: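 Post-hoc pooled data from two randomised, double-blind, double-dummy trials. The safety population was adults in the ICU at randomisation who received ≥1 dose. Dosing was IV test compound weekly (400 mg Day 1, 200 mg Day 8, optional later 200 mg) or IV comparator echinocandin daily (70 mg Day 1, then 50 mg/day). TEAEs ran from dosing to follow-up, coded MedDRA 23.0, graded mild/moderate/severe, and summarised descriptively.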

[1] = ICU at randomisation, n=46 rezafungin, n=67 caspofungin
[2] = ICU at randomisation, number of events per severity

Substance: Caspofungin
- TEAE: Abdominal abscess, patients [1]: 4 (6.0) n (%)
- TEAE: Abdominal pain, patients [1]: 4 (6.0) n (%)
- TEAE: Acidosis, patients [1]: 4 (6.0) n (%)
- TEAE: Acute kidney injury, patients [1]: 4 (6.0) n (%)
- TEAE: Anaemia, patients [1]: 7 (10.4) n (%)
- TEAE: Atrial fibrillation, patients [1]: 3 (4.5) n (%)
- TEAE: Bradycardia, patients [1]: 5 (7.5) n (%)
- TEAE: Constipation, patients [1]: 4 (6.0) n (%)
- TEAE: Decubitus ulcer, patients [1]: 5 (7.5) n (%)
- TEAE: Deep vein thrombosis, patients [1]: 4 (6.0) n (%)
- TEAE: Diarrhoea, patients [1]: 7 (10.4) n (%)
- TEAE: Dyspnoea, patients [1]: 4 (6.0) n (%)
- TEAE: Fluid overload, patients [1]: 2 (3.0) n (%)
- TEAE: Hyperkalaemia, patients [1]: 5 (7.5) n (%)
- TEAE: Hypertension, patients [1]: 3 (4.5) n (%)
- TEAE: Hypokalaemia, patients [1]: 10 (14.9) n (%)
- TEAE: Hypotension, patients [1]: 6 (9.0) n (%)
- TEAE: Insomnia, patients [1]: 2 (3.0) n (%)
- TEAE: Multiple organ dysfunction syndrome, patients [1]: 3 (4.5) n (%)
- TEAE: Nausea, patients [1]: 4 (6.0) n (%)
- TEAE: Peripheral oedema, patients [1]: 2 (3.0) n (%)
- TEAE: Pleural effusion, patients [1]: 4 (6.0) n (%)
- TEAE: Pneumonia, patients [1]: 2 (3.0) n (%)
- TEAE: Pneumothorax, patients [1]: 4 (6.0) n (%)
- TEAE: Pyrexia, patients [1]: 6 (9.0) n (%)
- TEAE: Respiratory failure, patients [1]: 4 (6.0) n (%)
- TEAE: Sepsis, patients [1]: 3 (4.5) n (%)
- TEAE: Septic shock, patients [1]: 7 (10.4) n (%)
- TEAE: Vomiting, patients [1]: 3 (4.5) n (%)
- ≥ 1 TEAE [1]: 54 (80.6) n (%)
- ≥ 1 TEAE leading to study/drug discontinuation [1]: 20 (29.9) n (%)
- ≥ 1 serious TEAE [1]: 38 (56.7) n (%)
- ≥ 1 study drug-related TEAE [1]: 11 (16.4) n (%)
- ≥ 1 study drug-related TEAE leading to study/drug discontinuation [1]: 2 (3.0) n (%)
- ≥ 1 study drug-related serious TEAE [1]: 4 (6.0) n (%)
- TEAE: Abdominal abscess, event severity (n): mild/moderate/severe [2]: 0/0/4
- TEAE: Abdominal pain, event severity (n): mild/moderate/severe [2]: 3/0/1
- TEAE: Acidosis, event severity (n): mild/moderate/severe [2]: 2/2/0
- TEAE: Acute kidney injury, event severity (n): mild/moderate/severe [2]: 1/1/2
- TEAE: Anaemia, event severity (n): mild/moderate/severe [2]: 3/4/0
- TEAE: Atrial fibrillation, event severity (n): mild/moderate/severe [2]: 1/2/0
- TEAE: Bradycardia, event severity (n): mild/moderate/severe [2]: 2/3/0
- TEAE: Constipation, event severity (n): mild/moderate/severe [2]: 3/1/0
- TEAE: Decubitus ulcer, event severity (n): mild/moderate/severe [2]: 2/2/1
- TEAE: Deep vein thrombosis, event severity (n): mild/moderate/severe [2]: 1/3/0
- TEAE: Diarrhoea, event severity (n): mild/moderate/severe [2]: 4/3/0
- TEAE: Dyspnoea, event severity (n): mild/moderate/severe [2]: 1/2/1
- TEAE: Fluid overload, event severity (n): mild/moderate/severe [2]: 1/1/0
- TEAE: Hyperkalaemia, event severity (n): mild/moderate/severe [2]: 2/2/1
- TEAE: Hypertension, event severity (n): mild/moderate/severe [2]: 2/0/1
- TEAE: Hypokalaemia, event severity (n): mild/moderate/severe [2]: 8/2/0
- TEAE: Hypotension, event severity (n): mild/moderate/severe [2]: 3/3/1
- TEAE: Insomnia, event severity (n): mild/moderate/severe [2]: 1/1/0
- TEAE: Multiple organ dysfunction syndrome, event severity (n): mild/moderate/severe [2]: 0/0/3
- TEAE: Nausea, event severity (n): mild/moderate/severe [2]: 1/3/0
- TEAE: Peripheral oedema, event severity (n): mild/moderate/severe [2]: 1/1/0
- TEAE: Pleural effusion, event severity (n): mild/moderate/severe [2]: 1/3/0
- TEAE: Pneumonia, event severity (n): mild/moderate/severe [2]: 1/1/0
- TEAE: Pneumothorax, event severity (n): mild/moderate/severe [2]: 1/3/0
- TEAE: Pyrexia, event severity (n): mild/moderate/severe [2]: 5/1/0
- TEAE: Respiratory failure, event severity (n): mild/moderate/severe [2]: 0/0/4
- TEAE: Sepsis, event severity (n): mild/moderate/severe [2]: 0/0/3
- TEAE: Septic shock, event severity (n): mild/moderate/severe [2]: 0/0/7
- TEAE: Vomiting, event severity (n): mild/moderate/severe [2]: 2/1/0
- Study drug-related serious TEAEs, events (each event n = 1): ventricular tachycardia, rectal haemorrhage, hypertransaminasaemia, and anaphylactic shock
- Study drug-related TEAEs that led to study discontinuation, events (two patients): ventricular tachycardia and anaphylactic shock
